Where “and” joins values, the source holds several entries; their conditions need not be identical. Identical values can stand only once. Like-named read-outs stand apart in the source and are kept apart here.
Columns and labels:
[1] = assay type: in vivo, human; settings: for AUC0-t / AUC0-∞ / MRT0-t / MRT0-∞ / t1/2: in hPBMCs, single oral dose 600 mg AZT, mean±SD, n=12; for MRT inf / MRT last / half-life: male, human, peripheral blood mononuclear cells (hPBMCs), po, 600 mg
[2] = Plasma pharmacokinetics after a single oral dose of AZT; assay type: in vivo, human; settings: for Plasma concentration of the phosphorylated metabolites: after single oral dose 600 mg AZT
Method in brief: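 Open-label study in 12 healthy Chinese men (20–28 y) after an overnight fast of at least 12 h. Each took a single 600 mg oral dose of test compound with 240 mL water, with standardized meals at 4 and 10 h. Heparinized blood (20 mL) was drawn by antecubital catheter predose and at 0.5–10 h. Plasma was stored at –20 °C and assayed by validated LC–MS/MS (C18; 0.2% formic acid/methanol), LLOQ 0.1125 pg/μL.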

[3] = Safety and tolerability in healthy subjects; assay type: in vivo, human
Method in brief: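 Open-label, single-dose study in 12 screened healthy Chinese men, negative for hepatitis and HIV. After an overnight fast of at least 12 h, each took 600 mg orally with 240 mL water, with standardized meals at 4 and 10 h. Safety was assessed in all completers under prolonged bed rest, extended stay in the clinical unit, and enhanced clinical monitoring and nursing.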

[4] = liver or heart mitochondria; cited from earlier work
[5] = single oral dose 600 mg AZT, 12 subjects

SMILES	AUC0-t [1]	AUC0-∞ [1] [ng⋅h/10^6 cell]	MRT0-t [1] [h]	MRT0-∞ [1] [h]	t1/2 [1] [h]	Plasma concentration of the phosphorylated metabolites [2]	MRT inf [1] [h]	MRT last [1] [h]	half-life [1] [min]	further results
Cc1cn([C@H]2C[C@H](N=[N+]=[N-])[C@@H](COP(=O)(O)O)O2)c(=O)[nH]c1=O [AZT-MP, AZT monophosphate]	2.548 ng⋅h/10^6 cell and 2.548±0.656 ng⋅h/10^6 cell	6.343±2.964	4.190 ± 0.347	18.715 ± 12.856	13.428 ± 9.611	not present in measurable levels	–	–	–	–
Cc1cn([C@H]2C[C@H](N=[N+]=[N-])[C@@H](CO)O2)c(=O)[nH]c1=O [AZT, 3'-azido-3'-deoxythymidine]	0.371±0.193 ng⋅h/10^6 cell	0.396±0.189	–	–	–	–	14.9 ± 32.4	4.94 ± 19.3	150 ± 38.3	AUC0-t ([2]; male, human, po, 600 mg): 7050 ± 1280 ng·h/mL; AUC(0-inf) ([2]; male, human, po, 600 mg): 7170 ± 1270 ng·h/mL; Cmax ([2]; male, human, po, 600 mg): 3510 ± 363 ng/mL; MRT inf ([2]; male, human, po, 600 mg): 2.4 ± 0.216 h; MRT last ([2]; male, human, po, 600 mg): 2.2 ± 0.253 h; Vd/F ([2]; male, human, po, 600 mg): 264 ± 162 L; half-life ([2]; male, human, po, 600 mg): 121 ± 56.8 min; CL/F ([2]; single oral dose 600 mg AZT, mean±SD, n=12): 86.092 ± 14.962 L/h; Hypersensitivity to AZT ([3]; 12 subjects): None of the 12 subjects had hypersensitivity; Tolerability ([3]; single oral dose 600 mg AZT, 12 healthy Chinese male subjects): well tolerated; Reported ADR: headache [3, 5]: one report; Reported ADR: nausea [3, 5]: one report
Cc1cn([C@H]2C[C@H](N=[N+]=[N-])[C@@H](COP(=O)(O)OP(=O)(O)O)O2)c(=O)[nH]c1=O [AZT-DP, AZT diphosphate]	0.345±0.055 ng⋅h/10^6 cell	0.615±0.161	0.792 ± 12.028	14.270 ± 6.350	8.285 ± 2.840	not present in measurable levels	–	–	–	–
Cc1cn([C@H]2C[C@H](N=[N+]=[N-])[C@@H](CO[P@](=O)(O)O[P@](=O)(O)OP(=O)(O)O)O2)c(=O)[nH]c1=O [AZT-TP, 5′-AZT triphosphate]	0.223±0.043 ng⋅h/10^6 cell	0.279±0.069	–	–	–	not present in measurable levels	6.33 ± 1.14	3.87 ± 0.235	254 ± 58.6	Detection of AZT-TP during incubation in mitochondria [4]: No AZT-TP was detected
